Experimental data: ChEMBL document CHEMBL1125756, “Synthesis and antiarrhythmic activity of alpha-[(diarylmethoxy)methyl]-1-piperidineethanols” (1991)

Tests used:
Canis familiaris [1] = experiment: Percent of normal beats 1 hr after 5 mg/kg given over 5 min by i.v. infusion.; format: functional, Canis lupus familiaris; details: route intravenous
In short: (§1)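 Coronary-artery-ligated dogs with ventricular arrhythmias received 5 mg/kg iv in 10–20 mL isotonic saline, infused over 5 min. Limb lead II ECG was monitored continuously for up to 6 h or until activity ended. Percent normal sinus beats was scored at control, end of dose, 20 min and 1 h. Results are mean ± SEM for n≥3 and mean ± SD for n=2.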

Canis familiaris [2] = experiment: Percent of normal beats 20 min after 5 mg/kg given over 5 min by i.v. infusion.; format: functional, Canis lupus familiaris; details: route intravenous; in short: as §1
Canis familiaris [3] = experiment: Percent of normal beats after 5 mg/kg given over 5 min by i.v. infusion.; format: functional, Canis lupus familiaris; details: route intravenous; in short: as §1
Canis familiaris [4] = experiment: Activity rating following 5 mg/kg i.v. administration.; details: route intravenous
Canis familiaris [5] = experiment: […] 20 min after a dose of 5 mg/kg given intravenously over a 5-min period in normal dogs.; format: functional, Canis lupus familiaris; details: route intravenous
Canis familiaris [6] = experiment: […] at the end of the dose.(5 mg/kg was given intravenously over a 5-min period in normal dogs.); format: functional, Canis lupus familiaris
Canis familiaris [7] = experiment: Period of tachycardiac effect in conscious normal dogs; 0.5-2; format: functional, Canis lupus familiaris
In short: (§2)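 Conscious normal dogs, trained to sit quietly while sling-restrained, received 5 mg/kg iv over 5 min, as in the ligated-dog protocol. Heart rate came from continuous limb lead II ECG at control, end of dose, 20 min and 1 h. Dogs above 140 beats/min were followed until the rate fell to 140. Degree was graded severe ≥200, moderate 160–199, slight <160 with a rise ≥20, none ≤20 change. Duration was graded long >2 h, moderate 0.5–2 h, short <0.5 h.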

Canis familiaris [8] = experiment: Degree of tachycardia in conscious normal dogs.; format: functional, Canis lupus familiaris; in short: as §2
Canis familiaris [9] = experiment: […] 1 h after a dose of 5 mg/kg given intravenously over a 5-min period in normal dogs.; format: functional, Canis lupus familiaris; details: route intravenous
Canis familiaris [10] = experiment: Degree of tachycardia in conscious normal dogs; 160-199; format: functional, Canis lupus familiaris
In short: (§3)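 Conscious normal dogs, trained to sit quietly while sling restrained, were given 5 mg/kg iv as an infusion over 5 min in isotonic saline. Heart rate came from continuous limb lead II ECG during a control period, at end of dose, and at 20 min and 1 h. Degree bands were ≥200, 160–199, and <160 beats/min after a rise of ≥20. Duration bands were >2 h, 0.5–2 h and <0.5 h. Two dogs were used.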

Canis familiaris [11] = experiment: Period of tachycardiac effect in conscious normal dogs; format: functional, Canis lupus familiaris; in short: as §3
Canis familiaris [12] = experiment: […] 1 h after a dose of 5 mg/kg given intravenously over a 5-min period […].; format: functional, Canis lupus familiaris; details: route intravenous
In short: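 Dogs with coronary artery ligation and ventricular arrhythmia received 5 mg/kg iv in 10–20 mL isotonic saline, infused over 5 min. Limb lead II ECG was monitored continuously for up to 6 h. Percent normal sinus beats was scored at control, at end of dose, and at 20 min and 1 h. Values are mean ± SEM for three or more animals and mean ± SD for two.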

Canis familiaris [13] = experiment: Degree of tachycardiac effect in conscious normal dogs

Cc1ccccc1C(OCC(O)CN1CCCCC1)c1ccccc1C.O=C(O)C(=O)O (configuration not stated)
Normal beats (Canis familiaris [1]): 16% | Normal beats (Canis familiaris [2]): 31% | Normal beats (Canis familiaris [3]): 79% | Activity rating (Canis familiaris [4]): 21

Cc1ccccc1C(OCC(O)CN1CCCCC1C)c1ccccc1C.O=C(O)C(=O)O (configuration not stated)
Normal beats (Canis familiaris [1]): 24% | Normal beats (Canis familiaris [2]): 44% | Normal beats (Canis familiaris [3]): 49% | Activity rating (Canis familiaris [4]): 36

CC1CCC(C)N1CC(O)COC(c1ccccc1)c1ccccc1 (configuration not stated)
Heart rate (Canis familiaris [5]): 117 beats min-1 | Heart rate (Canis familiaris [6]): 140 beats min-1 | Rating (Canis familiaris [7]): 0.5 h | Rating (Canis familiaris [8]): <160 beats min-1 | Normal beats (Canis familiaris [1]): 12% | Normal beats (Canis familiaris [2]): 39% | Normal beats (Canis familiaris [3]): 96% | Heart rate (Canis familiaris [9]): 102 beats min-1 | Activity rating (Canis familiaris [4]): 36

C[N+](C)(C)CC(O)COC(c1ccccc1)c1ccccc1 (configuration not stated)
Heart rate (Canis familiaris [5]): 135 beats min-1 | Heart rate (Canis familiaris [6]): 242 beats min-1 | Rating (Canis familiaris [7]): 0.5 h | Rating (Canis familiaris [8]): >200 beats min-1 | Normal beats (Canis familiaris [1]): 0% | Normal beats (Canis familiaris [2]): 1% | Normal beats (Canis familiaris [3]): 52% | Heart rate (Canis familiaris [9]): 118 beats min-1 | Activity rating (Canis familiaris [4]): 9

CC1CCCC(C)[N+]1(C)CC(O)COC(c1ccccc1)c1ccccc1.[Cl-] (configuration not stated)
Heart rate (Canis familiaris [5]): 152 beats min-1 | Heart rate (Canis familiaris [6]): 167 beats min-1 | Rating (Canis familiaris [10]): 160 beats min-1 | Normal beats (Canis familiaris [1]): 28% | Normal beats (Canis familiaris [2]): 33% | Normal beats (Canis familiaris [3]): 15% | Rating (Canis familiaris [11]): <0.5 h | Heart rate (Canis familiaris [9]): 101 beats min-1 | Activity rating (Canis familiaris [4]): 15

CC(OCC(O)CN1C(C)CCCC1C)c1ccccc1 (configuration not stated)
Heart rate (Canis familiaris [5]): 101 beats min-1 | Heart rate (Canis familiaris [6]): 156 beats min-1 | Rating (Canis familiaris [8]): <160 beats min-1 | Normal beats (Canis familiaris [1]): 11% | Normal beats (Canis familiaris [2]): 16% | Normal beats (Canis familiaris [3]): 62% | Rating (Canis familiaris [11]): >2 h | Heart rate (Canis familiaris [9]): 144 beats min-1 | Activity rating (Canis familiaris [4]): 13

CC1CCCC(C)N1CC(O)CSC(c1ccccc1)c1ccccc1 (configuration not stated)
Heart rate (Canis familiaris [5]): 148 beats min-1 | Heart rate (Canis familiaris [6]): 185 beats min-1 | Rating (Canis familiaris [10]): 160 beats min-1 | Normal beats (Canis familiaris [1]): 42% | Normal beats (Canis familiaris [2]): 49% | Normal beats (Canis familiaris [3]): 95% | Heart rate (Canis familiaris [12]): 148 beats min-1 | Rating (Canis familiaris [11]): <0.5 h | Activity rating (Canis familiaris [4]): 51

Cc1ccccc1C(OCC(O)CN1C(C)CCCC1C)c1ccccc1 (configuration not stated)
Heart rate (Canis familiaris [5]): 153 beats min-1 | Heart rate (Canis familiaris [6]): 153 beats min-1 | Rating (Canis familiaris [7]): 0.5 h | Rating (Canis familiaris [10]): 160 beats min-1 | Normal beats (Canis familiaris [1]): 81% | Normal beats (Canis familiaris [2]): 71% | Normal beats (Canis familiaris [3]): 87% | Heart rate (Canis familiaris [9]): 134 beats min-1 | Activity rating (Canis familiaris [4]): 68

CC1CCCC(C)N1CC(O)COC(c1ccccc1)c1ccccc1 (configuration not stated)
Heart rate (Canis familiaris [5]): 171 beats min-1 | Heart rate (Canis familiaris [6]): 172 beats min-1 | Rating (Canis familiaris [7]): 0.5 h | Rating (Canis familiaris [10]): 160 beats min-1 | Normal beats (Canis familiaris [1]): 53% | Normal beats (Canis familiaris [2]): 67% | Normal beats (Canis familiaris [3]): 88% | Heart rate (Canis familiaris [9]): 150 beats min-1 | Activity rating (Canis familiaris [4]): 56

Cc1ccccc1C(OCC(O)CN1C(C)CCCC1C)c1ccccc1C (configuration not stated)
Heart rate (Canis familiaris [5]): 113 beats min-1 | Heart rate (Canis familiaris [6]): 153 beats min-1 | Rating (Canis familiaris [8]): <160 beats min-1 | Normal beats (Canis familiaris [1]): 50% | Normal beats (Canis familiaris [2]): 68% | Normal beats (Canis familiaris [3]): 87% | Rating (Canis familiaris [11]): <0.5 h | Heart rate (Canis familiaris [9]): 142 beats min-1 | Activity rating (Canis familiaris [4]): 51

Cc1cccc(C)c1C(OCC(O)CN1C(C)CCCC1C)c1c(C)cccc1C (configuration not stated)
Normal beats (Canis familiaris [1]): 54% | Normal beats (Canis familiaris [2]): 76% | Normal beats (Canis familiaris [3]): 49% | Activity rating (Canis familiaris [4]): 47

COc1ccccc1C(OCC(O)CN1C(C)CCCC1C)c1ccccc1OC (configuration not stated)
Heart rate (Canis familiaris [5]): 232 beats min-1 | Heart rate (Canis familiaris [6]): 234 beats min-1 | Rating (Canis familiaris [8]): >200 beats min-1 | Normal beats (Canis familiaris [1]): 33% | Normal beats (Canis familiaris [2]): 62% | Normal beats (Canis familiaris [3]): 100% | Rating (Canis familiaris [11]): >2 h | Heart rate (Canis familiaris [9]): 232 beats min-1 | Activity rating (Canis familiaris [4]): 57

Cc1cccc(C)c1C(OCC(O)CN1C(C)CCCC1C)c1ccccc1 (configuration not stated)
Normal beats (Canis familiaris [1]): 16% | Normal beats (Canis familiaris [2]): 19% | Normal beats (Canis familiaris [3]): 60% | Activity rating (Canis familiaris [4]): 8

CCN(CC)CC(=O)Nc1c(C)cccc1C.Cl
Normal beats (Canis familiaris [1]): 9% | Normal beats (Canis familiaris [2]): 23% | Normal beats (Canis familiaris [3]): 86% | Activity rating (Canis familiaris [4]): 20

CN(C)CC(O)COC(c1ccccc1)c1ccccc1.Cl (configuration not stated)
Heart rate (Canis familiaris [5]): 115 beats min-1 | Heart rate (Canis familiaris [6]): 121 beats min-1 | Normal beats (Canis familiaris [1]): 15% | Normal beats (Canis familiaris [2]): 25% | Normal beats (Canis familiaris [3]): 61% | Heart rate (Canis familiaris [9]): 110 beats min-1 | Rating (Canis familiaris [13]): < 20 beats min-1 | Activity rating (Canis familiaris [4]): 19

CC1CCCC(C)N1CC(O)CNC(c1ccccc1)c1ccccc1.Cl.Cl (configuration not stated)
Heart rate (Canis familiaris [5]): 132 beats min-1 | Heart rate (Canis familiaris [6]): 141 beats min-1 | Rating (Canis familiaris [8]): <160 beats min-1 | Normal beats (Canis familiaris [1]): 30% | Normal beats (Canis familiaris [2]): 47% | Normal beats (Canis familiaris [3]): 92% | Rating (Canis familiaris [11]): <0.5 h | Heart rate (Canis familiaris [9]): 122 beats min-1 | Activity rating (Canis familiaris [4]): 44

CCN(CC)CCNC(=O)c1ccc(N)cc1.Cl [PROCAINAMIDE HYDROCHLORIDE]
Normal beats (Canis familiaris [1]): 34% | Normal beats (Canis familiaris [2]): 66% | Normal beats (Canis familiaris [3]): 72% | Activity rating (Canis familiaris [4]): 52
